Measured values: ChEMBL document CHEMBL1129454, “HIV protease inhibitory bis-benzamide cyclic ureas: a quantitative structure-activity relationship analysis” (J Med Chem, 1996)
The source made the active and inactive calls. The calls are words filed in the database; no cut-off is given here.

Key:
[1] = tested on: Human immunodeficiency virus 1; assay: The concentration required to inhibit HIV-1 RNA synthesis by 90%. Viral RNA quantified by a sandwich hybridization assay; assay type: functional
Procedure, shortened: (§1)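 Susceptible T-cell lines grown in individual microtiter wells were infected with HIV. Cell-associated viral RNA was measured by RNA hybridization 3 days after infection. […] Assay SD was <±37%. Cytotoxicity was scored separately by tetrazolium dye metabolism, because RNA assay results are valid only at non-cytotoxic doses.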

[2] = biological target: T1, Human immunodeficiency virus type 1 protease (Human immunodeficiency virus 1, UniProt Q72874); assay: Binding affinity for HIV-1 protease
Procedure, shortened: (§2)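 Cleavage products were separated by anion-exchange HPLC and the product quantified by fluorescence. Each compound was assayed at least twice and the mean reported; assay SD <±40%.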

[3] = biological target: T1, Human immunodeficiency virus type 1 protease; assay: Inhibitory activity against HIV-1 protease; procedure, shortened: as §2
[4] = biological target: T1, Human immunodeficiency virus type 1 protease; assay: Binding affinity was evaluated with recombinant single chain dimeric HIV protease enzyme with a fluorescent substrate; not active; procedure, shortened: as §2
T-cell = assay: The concentration of the antiviral compound required to inhibit HIV RNA synthesis by 90%. viral RNA was quantified by sandwich hybridization assay; not active; assay type: functional, cell-based; procedure, shortened: as §1
[5] = biological target: T1, Human immunodeficiency virus type 1 protease; assay: Binding affinity was evaluated on HIV Protease enzyme; not active; procedure, shortened: as §2

SMILES	IC90 ([1]; Human immunodeficiency virus 1)	Ki [2]	Ki [3]	Ki [4]	IC90 (T-cell)	Ki [5]	IC90 [1]
Cc1ccnc(NC(=O)c2cccc(CN3C(=O)N(Cc4cccc(C(=O)Nc5cc(C)ccn5)c4)[C@H](Cc4ccccc4)[C@H](O)[C@@H](O)[C@H]3Cc3ccccc3)c2)c1	7.7 nM	0.03 nM	0.027 nM				
CCNC(=O)c1cccc(CN2C(=O)N(Cc3cccc(C(=O)NCC)c3)[C@H](Cc3ccccc3)[C@H](O)[C@@H](O)[C@H]2Cc2ccccc2)c1	139 nM	0.21 nM	0.21 nM				
CC(C)(C)NC(=O)c1cccc(CN2C(=O)N(Cc3cccc(C(=O)NC(C)(C)C)c3)[C@H](Cc3ccccc3)[C@H](O)[C@@H](O)[C@H]2Cc2ccccc2)c1	717 nM	2.6 nM	2.4 nM				
O=C(Nc1ccccn1)c1cccc(CN2C(=O)N(Cc3cccc(C(=O)Nc4ccccn4)c3)[C@H](Cc3ccccc3)[C@H](O)[C@@H](O)[C@H]2Cc2ccccc2)c1	2.8 nM	0.01 nM	0.043 nM				
CC1(C)O[C@@H]2[C@@H](O1)[C@@H](Cc1ccccc1)N(Cc1cccc(C#N)c1)C(=O)N(Cc1cccc(C#N)c1)[C@@H]2Cc1ccccc1				Not Active	inactive	Not Active	
COC(=O)c1cccc(CN2C(=O)N(Cc3cccc(C(=O)OC)c3)[C@H](Cc3ccccc3)[C@@H]3OC(C)(C)O[C@H]3[C@H]2Cc2ccccc2)c1				Not Active	inactive	Not Active	
O=C(Nc1ncccn1)c1cccc(CN2C(=O)N(Cc3cccc(C(=O)Nc4ncccn4)c3)[C@H](Cc3ccccc3)[C@H](O)[C@@H](O)[C@H]2Cc2ccccc2)c1	220 nM	0.15 nM	0.152 nM				
CNC(=O)c1cccc(CN2C(=O)N(Cc3cccc(C(=O)NC)c3)[C@H](Cc3ccccc3)[C@H](O)[C@@H](O)[C@H]2Cc2ccccc2)c1 (stereo in doubt; 6)		0.06 nM	0.066 nM				80.5 nM
O=C(Nc1ccc(Cl)cn1)c1cccc(CN2C(=O)N(Cc3cccc(C(=O)Nc4ccc(Cl)cn4)c3)[C@H](Cc3ccccc3)[C@H](O)[C@@H](O)[C@H]2Cc2ccccc2)c1	14.7 nM	0.01 nM	0.012 nM				
Cc1cccnc1NC(=O)c1cccc(CN2C(=O)N(Cc3cccc(C(=O)Nc4ncccc4C)c3)[C@H](Cc3ccccc3)[C@H](O)[C@@H](O)[C@H]2Cc2ccccc2)c1	50.3 nM	0.26 nM	0.26 nM				
CC1(C)O[C@@H]2[C@@H](O1)[C@@H](Cc1ccccc1)N(Cc1cccc(C(=O)O)c1)C(=O)N(Cc1cccc(C(=O)O)c1)[C@@H]2Cc1ccccc1				Not Active	inactive	Not Active	
NC(=O)c1cccc(CN2C(=O)N(Cc3cccc(C(N)=O)c3)[C@H](Cc3ccccc3)[C@H](O)[C@@H](O)[C@H]2Cc2ccccc2)c1	709 nM	0.06 nM	0.039 nM				
NNC(=O)c1cccc(CN2C(=O)N(Cc3cccc(C(=O)NN)c3)[C@H](Cc3ccccc3)[C@H](O)[C@@H](O)[C@H]2Cc2ccccc2)c1	884 nM	0.018 nM	0.018 nM				
O=C(NO)c1cccc(CN2C(=O)N(Cc3cccc(C(=O)NO)c3)[C@H](Cc3ccccc3)[C@H](O)[C@@H](O)[C@H]2Cc2ccccc2)c1	448 nM	0.02 nM	0.02 nM				
Cc1ccnc(NC(=O)c2cccc(CN3C(=O)N(Cc4cccc(C(=O)Nc5nccc(C)n5)c4)[C@H](Cc4ccccc4)[C@H](O)[C@@H](O)[C@H]3Cc3ccccc3)c2)n1	124 nM	0.12 nM	0.115 nM				
N#CCNC(=O)c1cccc(CN2C(=O)N(Cc3cccc(C(=O)NCC#N)c3)[C@H](Cc3ccccc3)[C@H](O)[C@@H](O)[C@H]2Cc2ccccc2)c1	596 nM	0.063 nM	0.063 nM				
O=C(Nc1cnccn1)c1cccc(CN2C(=O)N(Cc3cccc(C(=O)Nc4cnccn4)c3)[C@H](Cc3ccccc3)[C@H](O)[C@@H](O)[C@H]2Cc2ccccc2)c1	3.5 nM	0.02 nM	0.018 nM				
CC(C)NC(=O)c1cccc(CN2C(=O)N(Cc3cccc(C(=O)NC(C)C)c3)[C@H](Cc3ccccc3)[C@H](O)[C@@H](O)[C@H]2Cc2ccccc2)c1	266 nM	0.58 nM	0.579 nM				
O=C(Nc1ccc(C(F)(F)F)cn1)c1cccc(CN2C(=O)N(Cc3cccc(C(=O)Nc4ccc(C(F)(F)F)cn4)c3)[C@H](Cc3ccccc3)[C@H](O)[C@@H](O)[C@H]2Cc2ccccc2)c1	63.4 nM	0.09 nM	0.085 nM				
O=C(Nc1ncc(Cl)cc1Cl)c1cccc(CN2C(=O)N(Cc3cccc(C(=O)Nc4ncc(Cl)cc4Cl)c3)[C@H](Cc3ccccc3)[C@H](O)[C@@H](O)[C@H]2Cc2ccccc2)c1	43 nM	0.24 nM	0.245 nM				
Cc1cc(C)nc(NC(=O)c2cccc(CN3C(=O)N(Cc4cccc(C(=O)Nc5cc(C)cc(C)n5)c4)[C@H](Cc4ccccc4)[C@H](O)[C@@H](O)[C@H]3Cc3ccccc3)c2)c1	6.6 nM	0.02 nM	0.016 nM				
O=C(Nc1cccnc1)c1cccc(CN2C(=O)N(Cc3cccc(C(=O)Nc4cccnc4)c3)[C@H](Cc3ccccc3)[C@H](O)[C@@H](O)[C@H]2Cc2ccccc2)c1	123 nM	0.29 nM	0.29 nM				
O=C(Nc1ccc(Br)cn1)c1cccc(CN2C(=O)N(Cc3cccc(C(=O)Nc4ccc(Br)cn4)c3)[C@H](Cc3ccccc3)[C@H](O)[C@@H](O)[C@H]2Cc2ccccc2)c1	28.2 nM	0.04 nM	0.035 nM				
Cc1ccc(NC(=O)c2cccc(CN3C(=O)N(Cc4cccc(C(=O)Nc5ccc(C)cn5)c4)[C@H](Cc4ccccc4)[C@H](O)[C@@H](O)[C@H]3Cc3ccccc3)c2)nc1	3.1 nM	0.01 nM	0.011 nM				
O=C(Nc1ccccc1)c1cccc(CN2C(=O)N(Cc3cccc(C(=O)Nc4ccccc4)c3)[C@H](Cc3ccccc3)[C@H](O)[C@@H](O)[C@H]2Cc2ccccc2)c1	510 nM	0.37 nM	0.43 nM				
CONC(=O)c1cccc(CN2C(=O)N(Cc3cccc(C(=O)NOC)c3)[C@H](Cc3ccccc3)[C@H](O)[C@@H](O)[C@H]2Cc2ccccc2)c1	214 nM	0.08 nM	0.045 nM				
